The results in this text go back to ChEMBL document CHEMBL1687886, “N-cyclic bay-substituted perylene G-quadruplex ligands have selective antiproliferative effects on cancer cells and induce telomere damage” (J Med Chem, 2011).

Structures are written as SMILES. Calls of active or inactive are those of the source. The calls are words filed in the database; no cut-off is given here.

The term ΔTm denotes the shift of the melting midpoint relative to a reference.

The subject of data set [1] is BJ. In words: Antiproliferative activity against human BJ cells expressing SV40 early region EHLT at 3 uM after 24 hrs by Coulter counter method. It counts as functional, cell-based. Particulars: TDE = time-dependent effect. In a few lines: (§1)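 Cells seeded at 5 ×10^4 per dish; compounds freshly dissolved and added to the medium 24 h after plating, at 0.5 μM or 3 μM (3 μM only for one derivative). Cell number by Coulter counting and viability by trypan blue exclusion daily, day 1 to day 8. Growth inhibition of treated vs untreated cells calculated at days 2, 4, 6 and 8. Representative experiments in quintuplicate, SD shown.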

In data set [2] the test system is Nucleic Acid. In words: Binding affinity to human 21-TT G-quadruplex DNA structure assessed as bound DNA at 5:10 DNA to drug ratio by electrospray ionization mass spectrometry. Type of data set: nucleic-acid assay. Put shortly:
(§2)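 ESI-MS in 150 mM ammonium acetate; DNA 5 μM final (per duplex or quadruplex unit); ligand at drug/DNA ratios 0.5 to 4. Methanol (15%) added just before injection, after binding equilibrium. K1 and K2 for 1:1 and 2:1 complexes, and % bound DNA, taken from relative peak intensities assuming equal response factors. At least three repeats.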

Data set [3] relates to Nucleic Acid. In words: Binding affinity to human 21-TT G-quadruplex DNA structure assessed as bound DNA at 5:5 DNA to drug ratio by electrospray ionization mass spectrometry. Type of data set: nucleic-acid assay. In a few lines: as §2
Data set [4] deals with BJ. In words: Induction of DNA damage response in human BJ cells expressing human TERT assessed as phosphorylation of gamma H2AX after 24 hrs by immunofluorescence. It counts as functional, cell-based. In a few lines: (§3)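 BJ-EHLT and BJ-hTERT fibroblasts exposed to a range of concentrations for 24 h. Fixed in 2% formaldehyde, permeabilized in 0.25% Triton X-100, immunostained for γ-H2AX and 53BP1. Percentage of positive cells scored. Three independent experiments, SD.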

The subject of data set [5] is BJ. Nature of the data set: Induction of DNA damage response in human BJ cells expressing SV40 early region EHLT assessed as phosphorylation of gamma H2AX at 3 uM after 24 hrs by immunofluorescence. It counts as functional, cell-based. In a few lines:
as §3

Data set [6] has as its system BJ. In words: Antiproliferative activity against human BJ cells expressing TERT at 0.5 uM after 2 to 8 days by trypan blue assay. It counts as cell-based. In a few lines: as §1
In data set [7] the test system is BJ. In words: Growth inhibition of human BJ cells expressing SV40 early region EHLT at 3 uM on day 8 after 24 hrs trypan blue assay. Type of data set: functional. Particulars: read-out: GI. Put shortly:
as §1

Data set [8] has as its system Nucleic Acid. In words: Binding affinity to human DK66 duplex DNA structure assessed as bound DNA at 5:20 DNA to drug ratio by electrospray ionization mass spectrometry. Type of data set: nucleic-acid assay. In a few lines: as §2
In data set [9] the test system is BJ. Nature of the data set: Induction of DNA damage response in human BJ cells expressing human TERT assessed as phosphorylation of […] after 24 hrs by immunofluorescence. It counts as functional, cell-based. Put shortly:
as §3

Data set [10] has as its system Nucleic Acid. Nature of the data set: Binding affinity to human 21-TT G-quadruplex DNA structure at 1:5 DNA to calf thymus DNA ratio by competitive inhibition assay. Type of data set: nucleic-acid assay. Also on record: concentration or dose not given beside the values. Put shortly: (§4)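 ESI-MS competition: quadruplex DNA and ligand each 5 μM final, plus calf thymus DNA at duplex/quadruplex ratios 1 and 5 (by phosphate concentration), in ammonium acetate. Percentage bound quadruplex and normalized bound quadruplex (N%) measured by mass spectrometry. SD over at least three independent experiments.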

Data set [11] relates to Nucleic Acid. In words: Binding affinity to human DK66 duplex DNA structure assessed as first step association constant by electrospray ionization mass spectrometry. Type of data set: nucleic-acid assay. Put shortly: as §2
Data set [12] concerns Nucleic Acid. Nature of the data set: Binding affinity to human 21-TT G-quadruplex DNA structure assessed as first step association constant by electrospray ionization mass spectrometry. It counts as nucleic-acid assay. Put shortly:
as §2

The test system of data set [13] is Nucleic Acid. In words: Binding affinity to human 21-TT G-quadruplex DNA structure assessed as second step association constant by electrospray ionization mass spectrometry. Type of data set: nucleic-acid assay. In a few lines: as §2
Data set [14] relates to Nucleic Acid. Nature of the data set: Stabilization of human duplex DNA T-loop assessed as change in melting temperature at 1 uM by FRET assay. Type of data set: nucleic-acid assay.
Data set [15] has as its system Nucleic Acid. Nature of the data set: Stabilization of 21-mer human F21T G4-telomeric quadruplex assessed as change in melting temperature at 1 uM by FRET assay. It counts as nucleic-acid assay.
Data set [16] has as its system Nucleic Acid. Nature of the data set: Binding affinity to human 21-TT G-quadruplex DNA structure at 1:1 DNA to calf thymus DNA ratio by competitive inhibition assay. It counts as nucleic-acid assay. More on the design: concentration or dose not given beside the values. In a few lines: as §4

In the case of `O=C1c2ccc3c4c(N5CCCCC5)cc5c6c(ccc(c7c(N8CCCCC8)cc(c2c37)C(=O)N1CCN1CCCCC1)c64)C(=O)N(CCN1CCCCC1)C5=O`, the Activity result in the data set on BJ [1] was “tde”; in the data set with Nucleic Acid [2], 33%; in the data set on Nucleic Acid [3], 22%; in the data set with BJ [4], “Dose-dependent effect”; with BJ [6], “Toxic”; with Nucleic Acid [8] it was 12%. Besides, the Activity result was “Dose-dependent effect” in the data set on BJ [9], 9% with Nucleic Acid [10] and 13% in the data set with Nucleic Acid [16]. Moreover, the outcome with BJ [5] was Active. Also, the inhibition of growth at 3 µM with BJ [7] was 50%. Also, the values for the log Ks with Nucleic Acid [11], in the data set on Nucleic Acid [12] and in the data set on Nucleic Acid [13] were 3.8, 4.8 and 4.6, respectively. The results for the ΔTm in the data set with Nucleic Acid [14] and in the data set with Nucleic Acid [15] were 0.2 °C and 18.7 °C, respectively.
